Assay outcomes (PubChem)
RGS4 pot – RGS4 potentiation or activation; HEK293 M3R/inducible RGS4, carbachol calcium flux Fluo4; stronger effect = lower value; B-score at 10 µM; 310,000 tested, 0.92% active; AID 463111;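 active means B-score of the integrated calcium signal more than 4 SD below the library mean, with starting fluorescence not abnormally high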;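 further: negative B-score means reduced calcium response which marks RGS4 activation or potentiation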
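Reagent: ECmax carbachol challenge; Test system: M3R-expressing HEK293 line, RGS4 induced by doxycycline; Schedule: overnight RGS4 induction, 30 min dye load 37 °C, 20 min compound RT; Detection: calcium dye Fluo4 fluorescence; Read-out: Agonist-evoked peak-minus-minimum fluorescence over baseline, integrated ratio, B score.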
MrgX1 antagonist – blocks BAM8-22 activation of human MrgX1 receptor | Q96LB2 | MRGX1-HEK293 calcium flux, Fluo-4, BAM8-22 antagonism; stronger effect = lower value | B-score at 10 µM | 310,000 tested, 1.3% active | AID 588676;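 active means calcium-response B-score plate-corrected more than 3 library SD below zero, starting fluorescence within 5 deviations, no agonist response on first addition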;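 further: peak minus trough fluorescence over baseline after final BAM8-22 challenge near maximal dose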
Target sequence (Q96LB2 whole entry, looked up): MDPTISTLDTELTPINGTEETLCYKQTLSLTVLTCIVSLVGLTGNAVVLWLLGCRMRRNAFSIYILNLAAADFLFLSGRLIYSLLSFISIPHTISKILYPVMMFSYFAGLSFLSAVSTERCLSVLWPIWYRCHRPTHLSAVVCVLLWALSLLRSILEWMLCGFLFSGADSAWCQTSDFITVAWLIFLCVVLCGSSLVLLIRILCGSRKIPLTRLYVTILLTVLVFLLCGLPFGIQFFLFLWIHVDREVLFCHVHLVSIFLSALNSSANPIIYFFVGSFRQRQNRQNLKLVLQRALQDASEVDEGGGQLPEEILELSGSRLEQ
MrgX1 allo act – human MrgX1 positive allosteric modulation, primary screen; Q96LB2; MrgX1-HEK293, Fluo-4 calcium flux, FDSS; stronger effect = higher value; B-score at 10 µM; 310,000 tested, 0.63% active;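 active means plate-corrected calcium response at least 3 library SD above typical, normal starting fluorescence, not activating the receptor alone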;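 further: compound read alongside a low EC10 to EC30 dose of BAM8-22 agonist; peak minus trough fluorescence over baseline measured at the second addition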
RGS4 inh – human RGS4 inhibition. 310,000 tested, 0.45% active. HEK293 M3R/RGS4 inducible, Fluo-4 calcium flux; stronger effect = higher value; triggered by carbachol at its EC20. B-score at 10 µM. P49798;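 active means B-score, a plate-corrected calcium signal, over three deviations above library mean, with baseline fluorescence within five deviations of library mean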;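 further: RGS4 expression induced by doxycycline in cells with stable M3 receptor; B-score is computed from the integrated fluorescence ratio over baseline after carbachol; higher B-score means a larger calcium signal and so more RGS4 inhibition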
Target sequence (P49798 whole entry, looked up): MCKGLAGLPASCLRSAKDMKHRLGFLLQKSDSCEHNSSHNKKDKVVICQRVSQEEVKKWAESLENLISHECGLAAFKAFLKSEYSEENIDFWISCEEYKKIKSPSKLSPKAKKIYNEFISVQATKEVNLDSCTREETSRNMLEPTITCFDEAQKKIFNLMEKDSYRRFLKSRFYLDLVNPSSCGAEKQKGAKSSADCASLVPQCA
MrgX1 agonist – activates human MrgX1 receptor signaling; Q96LB2; MrgX1-HEK293 cells, Fluo-4 calcium fluorescence, agonist mode; stronger effect = higher value; B-score at 10 µM; 310,000 tested, 0.44% active;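 active means calcium response B-score plate-corrected fluorescence ratio at least 3 library SD, with starting fluorescence B-score inside 5 SD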
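System – MrgX1-expressing HEK293 cells · Incubation – cells plated overnight, dye loaded 0.5 h 37 °C, 0.5 h room temperature · Technique – kinetic Fluo-4 NW fluorescence of intracellular calcium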
RGS4 act valid – RGS4 activation, validation assay; inhibition, % at 10 µM; 1,100 tested, 89% active; HEK293 M3R/RGS4 inducible, carbachol calcium flux Fluo4; shares compounds with RGS4 pot;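 active means inhibition above 3 SD of the buffer control wells, cut at about 41% in these data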;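 further: signal is the integrated peak-minus-minimum Fluo4 fluorescence over baseline ratio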
M3R Ca counter – counter-screen for RGS4 activators: effect in non-induced cells. shares compounds with RGS4 pot. HEK293 M3R non-induced RGS4, Fluo4 calcium flux; after carbachol challenge at its EC90. inhibition, % at 10 µM. 1,100 tested, 82% active. AID 602283;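 active means inhibition exceeding 3 SD of buffer-only control wells, cut at about 26% in these data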;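 further: percent drop in integrated peak-minus-baseline over baseline Fluo4 ratio after carbachol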
Numbers without * were called inactive; i = inactive; nt = no result given. A selection: hits, their analogues and other compounds. The true share with any hit is near 3.5%.

SMILES	RGS4 pot	MrgX1 antagonist	MrgX1 allo act	RGS4 inh	MrgX1 agonist	RGS4 act valid	M3R Ca counter
CC1CCCN(CCOc2cccc(Oc3ccccc3)c2)C1 (stereo not given)	-8.6*	i	i	i	i	90*	57*
O=C(C1CCC1)N1CCN(S(=O)(=O)c2ccc(Br)cc2Cl)CC1	i	i	i	i	i	nt	nt
CC(C)(C)OC(=O)NC1CC2CCCC(C1)N2Cc1ccccc1 (stereo not given)	-9.7*	nt	nt	i	nt	92*	89*
O=C(O)COc1ccccc1/C=N/NC(=O)CSc1nnc(SCc2cccc3ccccc23)s1	i	i	i	i	i	nt	nt
CC(C)(C)N(Cc1ccccc1)C(=O)c1ccc2c(c1)OCCO2	-9.2*	i	i	i	i	92*	54*
CCOC(=O)c1cc2sc(C)cc2n1CCCN1C(=O)c2ccccc2C1=O	-7.8*	i	i	i	i	90*	42*
CC(=O)c1ccc(NC(=O)CCn2c(=S)oc3ccccc32)cc1	i	i	i	i	i	nt	nt
C/C(O)=c1/ccc2cccc3nc(C)nc1c23	-8.3*	i	i	i	i	74*	69*
CC(=O)N[C@@H](Cc1c[nH]c2ccccc12)C(=O)NCc1ccccc1	i	i	i	i	i	nt	nt
CCOC(=O)c1sc(Nc2nc3c(OC)cccc3s2)nc1C	-7.8*	i	i	i	i	93*	79*
COc1cc(-n2c(C)nc3cc(C(=O)O)ccc32)cc(OC)c1OC	i	i	i	i	i	nt	nt
Cc1cc(C(=O)N2CCN(C(c3ccccc3)c3ccccc3)CC2)no1	i	i	i	i	i	nt	nt
COc1ccccc1OCC(=O)Nc1cccc(-c2nnc(-c3ccco3)o2)c1	-8.1*	i	i	i	i	78*	28*
COC(=O)CNc1nc(-c2cccnc2)nc2ccccc12	nt	i	i	nt	i	nt	nt
OC(CNCc1ccc(Cl)cc1)(c1ccccc1)c1ccc(F)cc1 (stereo not given)	-9.4*	i	i	i	i	94*	86*
COc1ccc(CC(=O)Nc2cccc(-c3nnc(-c4ccccc4)o3)c2)cc1OC	-9*	nt	nt	i	nt	93*	81*
CCCCN1CC[C@H]2C=CC[C@@H](C(=O)Nc3ccccc3)[C@H]2C1=O	i	i	i	i	i	nt	nt
CCN=C1S/C(=C\c2ccc(-c3cccc(C(=O)O)c3)o2)C(=O)N1CC	i	i	i	i	i	nt	nt
CNC(=O)C(=O)Nc1cc2c3c(c1)CCN3C(=O)CC2	i	i	i	i	i	nt	nt
O=[N+]([O-])c1ccc(Nc2nc(N/N=C/c3cccc(F)c3)nc(N3CCCC3)n2)cc1	i	i	i	i	i	nt	nt
O=C(CN1C(=O)NC2NC(=O)NC21)NC1CCCCC1 (stereo not given)	i	i	i	i	i	nt	nt
COC(=O)c1ccc(CN2CCC(Oc3ccc(C(=O)N4CCCCC4)cc3)CC2)cc1	-9.9*	i	i	i	i	92*	80*
COc1ccc(OC)c(Nc2c3ccccc3nc3ccccc23)c1	i	i	i	i	i	nt	nt
O=C(CSc1nnc(Cc2ccccc2)c(=O)[nH]1)Nc1ccccc1	i	i	i	i	i	nt	nt
O=C(Nc1ccc(N2CCN(c3ncccc3C(F)(F)F)CC2)nc1)c1cccs1	-7.8*	i	i	i	i	92*	96*
SMILES	RGS4 pot	MrgX1 antagonist	MrgX1 allo act	RGS4 inh	MrgX1 agonist	RGS4 act valid	M3R Ca counter
Cn1c(SCCN2CCCC2)nnc1C1CCN(S(=O)(=O)c2ccc(F)cc2)CC1	-7.8*	i	i	i	i	50*	0
CN(c1ccccc1)S(=O)(=O)c1cccc(NC(=O)c2ccc3ncsc3c2)c1	i	i	i	i	i	nt	nt
COC(=O)CC1C(=O)NCCN1C(=O)Nc1ccc(Cl)cc1 (stereo not given)	i	i	i	i	i	nt	nt
Cc1nn(Cc2ccccc2)c(C)c1NC(=O)CSc1n[nH]c(C)c1[N+](=O)[O-]	i	i	i	i	i	nt	nt
CCN(CC)CCCOC(=O)C1(c2ccccc2)CCCC1	-11*	i	i	i	i	95*	93*
COc1ccc(-c2cnc(SCC(=O)Nc3ccc4c(c3)OCO4)n2Cc2ccco2)cc1	i	nt	nt	i	nt	nt	nt
NC(=O)C1CCN(c2ccc3c(c2)S(=O)(=O)c2ccccc2C3=O)CC1	i	i	i	i	i	nt	nt
Cc1nn(C)c(C)c1CN(Cc1nc(-c2cc(F)ccc2F)oc1C)C1CC1	i	i	i	i	i	nt	nt
CN1CCN(c2nc(-c3cccs3)cc(C(F)(F)F)n2)CC1	-8.7*	i	i	i	i	92*	38*
S=C(Nc1ccc(Cl)cc1)NC1CC2CCC(C1)N2Cc1ccccc1 (stereo not given)	i	i	i	i	i	nt	nt
CCCCS(=O)(=O)/C=C\C1C2C=CC(C2)C1S(=O)(=O)CCCC (stereo not given)	i	i	i	i	i	nt	nt
O=C(CSc1ccc(Cl)cc1)Nc1cccc(-c2nc3ncccc3o2)c1	-8.7*	i	i	i	i	92*	92*
O=C(CSc1n[nH]c(=O)n1C1CC1)Nc1ccccc1	i	i	i	i	i	nt	nt
CC(=O)N1CCOc2ccc(S(=O)(=O)N3CCC(C)CC3)cc21	i	i	i	i	i	nt	nt
CC1CCN(c2ccc3c(c2)S(=O)(=O)c2ccccc2C3=O)CC1	-8.2*	i	i	i	i	68*	65*
O=C(c1ccncc1)N1N=C(C2CCCCC2)CC1(O)C(F)(F)F (stereo not given)	-7.4*	i	i	i	i	nt	nt
O=C(Nc1nn[nH]n1)C12CC3CC(CC(C3)C1)C2	i	i	i	i	i	nt	nt
COc1ccc2cc(C(=O)N3CCC(Cc4ccccc4)CC3)[nH]c2c1	-7.9*	i	i	i	i	0	0
COc1cc(CN2CCN(C(c3ccccc3)c3ccccc3)CC2)cc(OC)c1OC	-8.9*	i	i	i	i	86*	30*
CN(C)C(C)(C)C#CCC(c1ccccc1)c1ccccc1	-8.2*	i	i	i	i	90*	59*
